# Test results published in ChEMBL document CHEMBL5678799 (Biochem J, 2009).
# Active and inactive are the calls of the source. No cut-off for these calls is given here.
# Key:
# [1] = biological target: Serine/threonine-protein kinase Nek2 (Homo sapiens) (UniProt P51955); test: Inhibition of recombinant human N-terminal His6-tagged NEK2A (1 to 445 residues) expressed in baculovirus infected Sf21 cells assessed as remaining activity at 10 uM using RFRRSRRMI as substrate incubated for 30 mins in presence of [gamma-33P]ATP by filter binding method relative to control
# mTORC1 (Homo sapiens) [2] = biological target: T1, mTORC1 (Homo sapiens) (UniProt P42345+Q8N122+Q9BVC4); conditions: HEK293, dose 30-1000 nM, time 30.0 min
# [3] = biological target: MAP kinase-activated protein kinase 2 (Homo sapiens) (UniProt P49137); test: Inhibition of recombinant human N-terminal GST/C-terminal Myc-tagged MAPKAPK2 (46 to 400 residues) expressed in Escherichia coli assessed as remaining activity at 10 uM using KKLNRTLSVA as substrate incubated for 30 mins in presence of [gamma-33P]ATP by filter binding method relative to control
# In short: (§1)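 Incubations ran robotically for 30 min at room temperature (21 °C) under linear conditions. Results are percent activity remaining versus controls without compound, as the mean of triplicates ± S.D.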
# [4] = biological target: Proto-oncogene tyrosine-protein kinase Src (Homo sapiens) (UniProt P12931); test: Inhibition of recombinant human N-terminal His6-tagged SRC (1 to 536 residues) expressed in baculovirus infected Sf21 cells assessed as remaining activity at 10 uM using KVEKIGEGTYGVVYK as substrate incubated for 30 mins in presence of [gamma-33P]ATP by filter binding assay relative to control
# [5] = biological target: Tyrosine-protein kinase SYK (Homo sapiens) (UniProt P43405); test: Inhibition of recombinant human N-terminal His6-tagged SYK (1 to 635 residues) expressed in baculovirus infected Sf21 cells assessed as remaining activity at 1 uM using Poly (Glu,Tyr) as substrate incubated for 30 mins in presence of [gamma-33P]ATP by filter binding assay relative to control
# [6] = biological target: Ribosomal protein S6 kinase alpha-3 (Homo sapiens) (UniProt P51812); test: Inhibition of recombinant human N-terminal His6-tagged RSK2 (2 to 740 residues) expressed in baculovirus infected Sf21 cells assessed as remaining activity at 10 uM using KKLNRTLSVA as substrate incubated for 30 mins in presence of [gamma-33P]ATP by filter binding method relative to control
# In short: (§2)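 Assays ran 30 min at 21 °C, robotically and in the linear range. Remaining activity is given relative to incubations lacking compound, as the average of triplicate determinations ± S.D.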
# [7] = biological target: Serine/threonine-protein kinase pim-3 (Homo sapiens) (UniProt Q86V86); test: Inhibition of recombinant human N-terminal His6-tagged PIM3 (2 to 326 residues) expressed in baculovirus infected Sf21 cells assessed as remaining activity at 10 uM using RSRHSSYPAGT as substrate incubated for 30 mins in presence of [gamma-33P]ATP by filter binding method relative to control
# [8] = biological target: Serine/threonine-protein kinase PLK1 (Homo sapiens) (UniProt P53350); test: Inhibition of recombinant human N-terminal His6-tagged PLK1 (1 to 603 residues) expressed in baculovirus infected Sf21 cells assessed as remaining activity at 1 uM using ISDELMDATFADQEAKKK as substrate incubated for 30 mins in presence of [gamma-33P]ATP by filter binding method relative to control
# In short: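 Radiometric panel assay run robotically at 21 °C for 30 min, linear in time and enzyme. […] Activity is expressed as percentage of the compound-omitted control, averaged from triplicates ± S.D.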
# mTORC1 (Homo sapiens) [9] = biological target: T1, mTORC1 (Homo sapiens); conditions: HEK293, dose 30-1000 nM, time 30.0 min; remark: listed apart in the source
# [10] = biological target: Vascular endothelial growth factor receptor 1 (Homo sapiens) (UniProt P17948); test: Inhibition of recombinant human N-terminal GST-tagged VEGFR1 (784 to 1338 residues) expressed in baculovirus infected Sf21 cells assessed as remaining activity at 10 uM using KKKSPGEYVNIEFG as substrate incubated for 30 mins in presence of [gamma-33P]ATP by filter binding assay relative to control
# In short: (§3)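 Panel assays were run for 30 min at 21 °C, within the linear range for time and enzyme. […] Results are percent activity remaining relative to compound-free control, averaged from triplicate ± S.D.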
# mTORC1 (Homo sapiens) [11] = biological target: T1, mTORC1 (Homo sapiens); conditions: HEK293, dose 300.0 nM, time 30.0 min
# [12] = biological target: Serine/threonine-protein kinase Nek6 (Homo sapiens) (UniProt Q9HC98); test: Inhibition of recombinant human His6-tagged NEK6 (8 to 313 residues) expressed in baculovirus infected Sf21 cells assessed as remaining activity at 1 uM using FLAKSFGSPNRAYKK as substrate incubated for 30 mins in presence of [gamma-33P]ATP by filter binding method relative to control
# In short: (§4)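 Run robotically for 30 min at 21 °C under linear conditions. Compound at 1 or 10 µM. Percentage activity remaining versus control without compound, triplicate mean ± S.D.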
# [13] = biological target: Calcium/calmodulin-dependent protein kinase type 1 (Homo sapiens) (UniProt Q14012); test: Inhibition of recombinant human N-terminal GST-tagged CAMK1alpha (2 to 369 residues) expressed in Escherichia coli assessed as remaining activity at 1 uM using YLRRRLSDSNF as substrate incubated for 30 mins in presence of [gamma-33P]ATP by filter binding method relative to control; in short: as §4
# [14] = biological target: Serine/threonine-protein kinase BRSK2 (Homo sapiens) (UniProt Q8IWQ3); test: Inhibition of recombinant human N-terminal His6-tagged BRSK2 (2 to 674 residues) expressed in baculovirus infected Sf21 cells assessed as remaining activity at 10 uM using KKLNRTLSFAEPG as substrate incubated for 30 mins in presence of [gamma-33P]ATP by filter binding method relative to control; in short: as §2
# [15] = biological target: Serine/threonine-protein kinase PAK 6 (Homo sapiens) (UniProt Q9NQU5); test: Inhibition of recombinant human N-terminal GST-tagged PAK6 (2 to 681 residues) expressed in Escherichia coli assessed as remaining activity at 1 uM using RRRLSFAEPG as substrate incubated for 30 mins in presence of [gamma-33P]ATP by filter binding method relative to control; in short: as §3
# [16] = test system: Ribosomal protein S6 kinase beta-1 (Homo sapiens), P23443 [T412E]; test: Inhibition of recombinant human His6-tagged S6K1 T412E mutant (1 to 421 residues) expressed in baculovirus infected Sf21 cells assessed as remaining activity at 1 uM using KKRNRTLTV as substrate incubated for 30 mins in presence of [gamma-33P]ATP by filter binding method relative to control; in short: as §1
# [17] = biological target: Insulin receptor (Homo sapiens) (UniProt P06213); test: Inhibition of recombinant human N-terminal His6-tagged IR (1001 to 1382 residues) expressed in baculovirus infected Sf21 cells assessed as remaining activity at 1 uM using KKSRGDYMTMQIG as substrate incubated for 30 mins in presence of [gamma-33P]ATP by filter binding method relative to control; in short: as §3
# Chain of Insulin receptor (Homo sapiens) (P06213 28-758 limits assumed): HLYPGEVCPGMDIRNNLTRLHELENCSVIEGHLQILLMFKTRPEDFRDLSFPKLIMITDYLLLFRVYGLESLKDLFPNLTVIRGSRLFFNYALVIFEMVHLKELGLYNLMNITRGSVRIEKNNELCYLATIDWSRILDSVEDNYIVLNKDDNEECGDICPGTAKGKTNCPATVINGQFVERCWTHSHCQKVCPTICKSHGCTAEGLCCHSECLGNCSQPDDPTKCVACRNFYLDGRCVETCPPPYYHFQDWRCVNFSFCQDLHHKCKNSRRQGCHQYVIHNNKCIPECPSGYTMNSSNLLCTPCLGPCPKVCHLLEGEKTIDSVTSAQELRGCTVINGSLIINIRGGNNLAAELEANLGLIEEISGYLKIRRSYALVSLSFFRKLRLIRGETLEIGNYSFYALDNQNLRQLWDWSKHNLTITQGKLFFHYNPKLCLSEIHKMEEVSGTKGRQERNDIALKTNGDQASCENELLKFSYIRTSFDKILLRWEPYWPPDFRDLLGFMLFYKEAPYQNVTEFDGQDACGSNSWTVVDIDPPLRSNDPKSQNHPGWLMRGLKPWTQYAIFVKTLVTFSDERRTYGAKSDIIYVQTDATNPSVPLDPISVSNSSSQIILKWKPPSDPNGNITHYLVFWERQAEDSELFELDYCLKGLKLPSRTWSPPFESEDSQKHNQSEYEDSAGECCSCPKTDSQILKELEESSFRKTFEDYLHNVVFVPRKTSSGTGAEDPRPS
# Chain of Insulin receptor (Homo sapiens) (P06213 763-1382 limits assumed): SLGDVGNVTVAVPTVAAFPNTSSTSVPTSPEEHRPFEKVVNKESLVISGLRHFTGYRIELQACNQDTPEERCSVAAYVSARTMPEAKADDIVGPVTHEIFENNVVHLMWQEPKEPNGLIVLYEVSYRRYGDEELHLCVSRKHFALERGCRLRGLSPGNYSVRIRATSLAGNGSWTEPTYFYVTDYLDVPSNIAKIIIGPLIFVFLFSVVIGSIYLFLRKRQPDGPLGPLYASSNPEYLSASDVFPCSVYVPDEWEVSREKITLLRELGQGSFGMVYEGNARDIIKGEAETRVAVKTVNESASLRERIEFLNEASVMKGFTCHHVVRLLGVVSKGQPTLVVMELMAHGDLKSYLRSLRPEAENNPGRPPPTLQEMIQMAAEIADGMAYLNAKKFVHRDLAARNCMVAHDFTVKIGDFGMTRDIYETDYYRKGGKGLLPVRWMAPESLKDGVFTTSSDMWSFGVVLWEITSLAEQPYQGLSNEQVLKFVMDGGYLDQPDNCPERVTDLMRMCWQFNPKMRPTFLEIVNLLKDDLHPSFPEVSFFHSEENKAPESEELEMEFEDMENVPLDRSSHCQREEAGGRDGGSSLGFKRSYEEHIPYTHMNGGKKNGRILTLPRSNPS
# T1 sequence (Q8N122 whole entry, looked up, other chains not shown, the tested form may be a part): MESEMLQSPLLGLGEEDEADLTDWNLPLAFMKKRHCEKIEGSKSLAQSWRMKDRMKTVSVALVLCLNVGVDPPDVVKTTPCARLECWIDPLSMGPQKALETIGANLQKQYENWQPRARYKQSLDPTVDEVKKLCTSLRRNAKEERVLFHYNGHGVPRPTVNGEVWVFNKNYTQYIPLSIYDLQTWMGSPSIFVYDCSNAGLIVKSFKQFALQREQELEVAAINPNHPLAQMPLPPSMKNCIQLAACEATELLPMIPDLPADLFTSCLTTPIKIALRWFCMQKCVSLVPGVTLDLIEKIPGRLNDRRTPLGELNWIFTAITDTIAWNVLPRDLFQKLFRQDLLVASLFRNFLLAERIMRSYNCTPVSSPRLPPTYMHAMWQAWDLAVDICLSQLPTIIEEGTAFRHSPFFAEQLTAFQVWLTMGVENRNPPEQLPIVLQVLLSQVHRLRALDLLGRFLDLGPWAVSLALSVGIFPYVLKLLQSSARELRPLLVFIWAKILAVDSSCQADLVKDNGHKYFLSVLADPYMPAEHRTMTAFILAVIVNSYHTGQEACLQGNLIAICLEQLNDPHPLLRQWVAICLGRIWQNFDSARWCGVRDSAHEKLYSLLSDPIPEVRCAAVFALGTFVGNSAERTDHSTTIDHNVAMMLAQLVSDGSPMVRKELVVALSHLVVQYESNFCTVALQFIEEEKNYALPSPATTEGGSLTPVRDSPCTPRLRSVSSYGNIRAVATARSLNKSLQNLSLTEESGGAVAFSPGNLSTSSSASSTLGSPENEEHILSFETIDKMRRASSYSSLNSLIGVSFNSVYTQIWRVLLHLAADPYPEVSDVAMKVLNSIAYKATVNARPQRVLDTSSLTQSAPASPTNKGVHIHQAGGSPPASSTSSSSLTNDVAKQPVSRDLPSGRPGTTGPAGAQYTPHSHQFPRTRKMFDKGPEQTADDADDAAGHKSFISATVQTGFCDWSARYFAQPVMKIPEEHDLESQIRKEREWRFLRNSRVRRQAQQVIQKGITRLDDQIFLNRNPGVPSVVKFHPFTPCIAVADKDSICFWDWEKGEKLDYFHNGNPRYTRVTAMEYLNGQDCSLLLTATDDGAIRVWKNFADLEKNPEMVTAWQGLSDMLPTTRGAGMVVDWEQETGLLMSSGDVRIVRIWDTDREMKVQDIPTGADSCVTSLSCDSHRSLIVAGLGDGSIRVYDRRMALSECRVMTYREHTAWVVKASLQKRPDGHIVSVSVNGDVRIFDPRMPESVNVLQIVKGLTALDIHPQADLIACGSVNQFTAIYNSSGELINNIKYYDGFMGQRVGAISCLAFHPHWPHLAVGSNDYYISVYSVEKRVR
# T1 sequence (Q9BVC4 whole entry, looked up, other chains not shown, the tested form may be a part): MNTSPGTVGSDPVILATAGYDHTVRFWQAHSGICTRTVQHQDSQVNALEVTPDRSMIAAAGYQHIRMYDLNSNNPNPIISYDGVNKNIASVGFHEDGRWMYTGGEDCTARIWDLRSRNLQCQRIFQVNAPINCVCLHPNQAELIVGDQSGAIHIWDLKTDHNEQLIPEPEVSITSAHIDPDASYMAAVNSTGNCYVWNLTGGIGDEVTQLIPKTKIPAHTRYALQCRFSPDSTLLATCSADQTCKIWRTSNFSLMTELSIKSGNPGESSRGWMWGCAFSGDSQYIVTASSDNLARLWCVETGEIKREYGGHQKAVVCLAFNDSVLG
# Chain of Serine/threonine-protein kinase PAK 6 (Homo sapiens) (Q9NQU5 whole entry, looked up, the tested form may be a part): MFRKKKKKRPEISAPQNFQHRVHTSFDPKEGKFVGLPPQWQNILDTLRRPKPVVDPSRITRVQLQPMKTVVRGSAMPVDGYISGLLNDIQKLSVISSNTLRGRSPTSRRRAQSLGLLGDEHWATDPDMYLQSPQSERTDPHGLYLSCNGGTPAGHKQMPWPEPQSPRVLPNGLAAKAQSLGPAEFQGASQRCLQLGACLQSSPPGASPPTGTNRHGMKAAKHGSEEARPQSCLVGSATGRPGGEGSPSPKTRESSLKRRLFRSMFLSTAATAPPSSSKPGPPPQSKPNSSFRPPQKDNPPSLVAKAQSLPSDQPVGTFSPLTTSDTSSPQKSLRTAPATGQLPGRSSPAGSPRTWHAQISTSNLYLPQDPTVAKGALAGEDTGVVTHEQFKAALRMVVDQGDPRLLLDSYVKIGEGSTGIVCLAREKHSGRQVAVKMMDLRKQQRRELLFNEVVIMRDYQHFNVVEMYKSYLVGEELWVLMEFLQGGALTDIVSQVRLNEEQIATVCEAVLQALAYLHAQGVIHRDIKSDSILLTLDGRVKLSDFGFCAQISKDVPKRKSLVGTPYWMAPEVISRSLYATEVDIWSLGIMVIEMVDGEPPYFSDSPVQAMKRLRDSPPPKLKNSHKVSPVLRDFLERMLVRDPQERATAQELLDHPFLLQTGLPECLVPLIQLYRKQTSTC
# Chain of Serine/threonine-protein kinase PLK1 (Homo sapiens) (P53350 whole entry, the tested form may be a part): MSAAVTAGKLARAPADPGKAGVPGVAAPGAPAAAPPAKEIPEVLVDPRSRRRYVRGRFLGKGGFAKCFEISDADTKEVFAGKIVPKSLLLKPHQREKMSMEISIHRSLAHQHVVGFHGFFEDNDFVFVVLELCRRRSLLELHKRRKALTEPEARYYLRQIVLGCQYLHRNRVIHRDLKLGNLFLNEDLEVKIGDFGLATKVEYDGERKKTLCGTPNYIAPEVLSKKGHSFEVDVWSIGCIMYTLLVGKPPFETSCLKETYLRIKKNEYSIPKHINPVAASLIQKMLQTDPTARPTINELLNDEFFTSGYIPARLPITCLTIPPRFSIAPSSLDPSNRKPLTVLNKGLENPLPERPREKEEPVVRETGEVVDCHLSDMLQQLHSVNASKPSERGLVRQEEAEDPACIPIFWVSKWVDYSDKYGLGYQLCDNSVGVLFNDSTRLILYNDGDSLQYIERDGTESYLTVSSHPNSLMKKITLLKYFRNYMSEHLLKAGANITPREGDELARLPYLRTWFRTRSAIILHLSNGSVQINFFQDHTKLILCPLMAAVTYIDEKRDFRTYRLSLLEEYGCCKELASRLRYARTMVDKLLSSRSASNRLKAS
# Chain of Calcium/calmodulin-dependent protein kinase type 1 (Homo sapiens) (Q14012 whole entry, looked up, the tested form may be a part): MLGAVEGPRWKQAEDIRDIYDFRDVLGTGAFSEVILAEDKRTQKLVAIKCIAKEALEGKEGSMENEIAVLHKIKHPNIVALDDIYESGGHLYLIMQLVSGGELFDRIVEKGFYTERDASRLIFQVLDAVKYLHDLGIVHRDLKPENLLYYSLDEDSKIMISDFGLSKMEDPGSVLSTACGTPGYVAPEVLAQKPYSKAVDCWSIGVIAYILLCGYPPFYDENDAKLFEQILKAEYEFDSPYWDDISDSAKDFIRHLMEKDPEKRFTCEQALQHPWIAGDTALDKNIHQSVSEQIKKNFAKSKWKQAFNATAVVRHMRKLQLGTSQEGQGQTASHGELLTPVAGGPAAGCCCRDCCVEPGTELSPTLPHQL
structure (smiles),measurement,setting,value
COc1ccc(-c2ccc3c(N4CCOCC4)nc(N4C[C@@H](C)O[C@@H](C)C4)nc3n2)cc1CO [Ku-0063794],Activity,[1],86%
same,inhibition,mTORC1 (Homo sapiens) [2],Dose-Dependent Effect
same,Activity,[3],81%
same,Activity,[4],86%
same,Activity,[5],88%
same,Activity,[6],104%
same,Activity,[7],75%
same,Activity,[8],76%
same,inhibition,mTORC1 (Homo sapiens) [9],Active
same,Activity,[10],92%
same,inhibition,mTORC1 (Homo sapiens) [11],90%
same,Activity,[12],74%
same,Activity,[13],96%
same,Activity,[14],72%
same,Activity,[15],75%
same,Activity,[16],104%
same,Activity,[17],81%
